The text below walks through data of PubChem BioAssay.

A word on the inhibition: it is the drop in the measured response relative to a control, in per cent.

Structures are written as SMILES. The source made the active and inactive calls.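 The calls were made as follows, unless noted: active = NADPH fluorescence slope more negative than the mean of all samples by about 3 SD, 99.7% confidence; inactive = the rest.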

A short description of test [1]: inhibitors of TNFa-induced NFkB p65 translocation, primary screen, imaging, HUVEC, MLSMR starter and 10KST1 sets (AID 438;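 active = inhibition above 20% together with a positive visual image hit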;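 also: compound added about 3h40 before a 20 min TNFalpha stimulation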;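 as to inhibition: signal is the nuclear over cytoplasmic p65 intensity ratio per well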). The settings on record: HUVEC TNFa-induced p65 nuclear translocation; cell count: measured here: nuclei count (cytotoxicity indicator), at 2.08 µM; inhibition: at 2 µM, stronger effect = higher value, 0% TNFa-plus-vehicle, 100% no-TNFa wells.
Test [2] is described as follows: inhibitors of mutant huntingtin aggregation, primary screen, imaging, exon1htt(103Q)mCFP cells, high-content imaging (AID 483;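 active = visual image review flags a hit and inhibition of aggregation exceeds 20%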;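 also: compound exposure lasted 3 days before fixation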;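 as to nuclei count: percent of the per-plate median nuclei count of sample wells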). The settings on record: exon1htt(103Q)mCFP cell line, aggregate imaging, at 2 µM; inhibition of aggregation: stronger effect = higher value; nuclei count: measured here: cell count, toxicity.
Test [3] can be described thus: inhibitors of E-selectin induction by TNFa, primary screen, imaging, HUVEC, immunofluorescence, MLSMR starter and 10KST1 sets (AID 487;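 active = visually confirmed hit in the image check and inhibition above 20%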;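 as to inhibition: signal is fraction of cell area covered by stained E-selectin grains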;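 as to nuclei count: 100% = median nuclei count of all wells on the same plate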). The settings on record: HUVEC TNFalpha-induced E-selectin immunofluorescence imaging, at 2 µM; inhibition: stronger effect = higher value; nuclei count: measured here: cell number, toxicity.
Test [4] addresses Voltage-gated potassium channel subunit beta-2 (Rattus norvegicus) (UniProt P62483). Put plainly: KvBeta enzyme negative modulators, primary screen, biochemical, NADPH fluorescence (AID 622;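 active = fluorescence slope higher than the sample average by over 3 SD, cut at about -0.22 in these data, passing the limit was not always enough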;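 also: slope of raw intensity against log time taken from 70 to 1610 s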). The settings on record: recombinant KvBeta, 4-cyanobenzaldehyde reduction, at 10 µM, stronger effect = higher value.
Test [5] has the same target. Put plainly: KvBeta positive modulators, primary screen, biochemical, NADPH fluorescence (AID 623).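 Also: fluorescence intensity change per second fitted from 20 to 320 s.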 To be noted: Recombinant KvBeta, NADPH fluorescence decrease slope, 10 min; at 10 µM; stronger effect = lower value.
Test [6] has as its target Muscarinic acetylcholine receptor M4 (Homo sapiens) (UniProt P08173). Put plainly: compounds altering M4/GIRK thallium flux, either direction, primary screen, M4 allosteric agonist project, cell-based, HEK293 M4/GIRK, BTC-AM (AID 625;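 active = fluorescence slope after compound addition differing from the mean of all tested samples at 99.7% confidence, mostly higher but some lower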;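 also: thallium influx through GIRK channels coupled to M4 in HEK293 cells with BTC-AM dye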). The settings on record: at 10 µM, actives lie on both sides. A digest of the protocol:
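Material: HEK293 cells with M4 receptor and GIRK channels; Times: cells overnight at 37 °C, BTC-AM loading 1 h, reads 2 min total; Technique: kinetic BTC-AM fluorescence sampled at 1 Hz, 10 s pre-addition baseline; Read-out basis: slope over 15–24 s of trace normalized to starting intensity; Controls: carbachol positive, DMSO negative.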

Test [7] is described as follows: inhibitors of Sendai virus-induced IRF3 signaling, primary screen, TLR/RLR signaling modifier project, cell-based, Sendai virus stimulus, luciferase, 10K MLSCN set (AID 602276;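 active = inhibition at or above 50% at 10 µM; inactive = inhibition below 50%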;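 also: firefly luciferase from ISG56 promoter only with Renilla not read in this screen; 0% = Sendai virus plus DMSO and 100% = medium plus DMSO without virus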). To be noted: HEK293 RL24 IRF3 luciferase reporter, at 10 µM, stronger effect = higher value. (In general: Reporter assays use an easily measured gene product as a stand-in for the process of interest.)

Test [8] in a line: inhibitors of poly I:C-induced TLR3 signaling, primary screen, cell-based, poly I:C stimulus, luciferase, 10K MLSCN set (AID 602277;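 active = inhibition of the reporter signal at or above 50%; inactive = inhibition below 50%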). The settings on record: HEK293-TLR3 RL24 IRF3 luciferase reporter, at 10 µM, stronger effect = higher value.

Muscarinic acetylcholine receptor M4 (Homo sapiens), sequence (P08173 whole entry, looked up): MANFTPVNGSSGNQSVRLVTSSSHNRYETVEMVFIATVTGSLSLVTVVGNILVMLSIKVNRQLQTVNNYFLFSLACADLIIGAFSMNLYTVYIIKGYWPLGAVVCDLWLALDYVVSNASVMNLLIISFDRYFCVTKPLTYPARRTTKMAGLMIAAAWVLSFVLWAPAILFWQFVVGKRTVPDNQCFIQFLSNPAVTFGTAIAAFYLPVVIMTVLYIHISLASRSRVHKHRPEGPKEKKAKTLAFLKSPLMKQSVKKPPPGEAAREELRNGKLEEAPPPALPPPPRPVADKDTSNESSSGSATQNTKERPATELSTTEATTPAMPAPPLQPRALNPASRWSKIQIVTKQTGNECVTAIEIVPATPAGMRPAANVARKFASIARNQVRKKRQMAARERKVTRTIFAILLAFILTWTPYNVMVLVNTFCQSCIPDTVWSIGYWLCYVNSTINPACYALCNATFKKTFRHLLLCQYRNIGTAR
Voltage-gated potassium channel subunit beta-2 (Rattus norvegicus), sequence (P62483 whole entry, looked up): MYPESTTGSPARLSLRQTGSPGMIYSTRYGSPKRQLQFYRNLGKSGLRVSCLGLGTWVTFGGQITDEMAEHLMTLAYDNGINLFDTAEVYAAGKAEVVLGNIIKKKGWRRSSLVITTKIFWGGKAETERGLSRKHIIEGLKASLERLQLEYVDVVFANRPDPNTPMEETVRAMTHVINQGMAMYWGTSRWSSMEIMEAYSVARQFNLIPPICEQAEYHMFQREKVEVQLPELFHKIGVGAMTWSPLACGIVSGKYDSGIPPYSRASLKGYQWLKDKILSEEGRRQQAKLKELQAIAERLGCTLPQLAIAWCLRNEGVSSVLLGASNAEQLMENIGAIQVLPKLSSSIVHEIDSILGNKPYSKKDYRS

On to `CCCCc1ccc(NC(=O)c2c(C)noc2C)cc1`, for which, in test [1], the cell count was found to be 451. Also, the inhibition in test [1] was -2.5% (inactive); in test [3] it was 47.3% (inactive); in test [7] it was -8.01% (inactive); in test [8] it was -38.5% (inactive). In test [2], the inhibition of aggregation was 0.1% (inactive). In addition, the nuclei count in test [2] came out at 109%; in test [3], 95.2%. Also, the fluorescence slope is -0.563 (inactive) in test [4] and 0.00365 (inactive) in test [6]. The NADPH fluorescence slope in test [5] is -0.000106 (inactive).

With `Cc1cc(NC(=O)c2cnn3cccnc23)no1`, the cell count in test [1] turned out to be 467. The inhibition in test [1] was 0.3% (inactive); in test [3] it was -33.8% (inactive); in test [7] it was -57.6% (inactive); in test [8], -124% (inactive). Further, the inhibition of aggregation in test [2] is 3.3% (inactive). Moreover, the nuclei count in test [2] came out at 104%; in test [3], 119%. For the same compound, the figures for the fluorescence slope in test [4] and in test [6] were -0.613 (inactive) and 0.00996 (inactive), respectively. Moreover, the NADPH fluorescence slope in test [5] is -4.3e-05 (inactive).

Consider `COc1ccc(Cn2c(=O)[nH]c3cc(C(=O)NCCCN4CCCC4)ccc3c2=O)cc1`, for which, in test [1], the cell count came to 474. Besides, the inhibition in test [1] was -5.2% (inactive); in test [3], 30.4% (inactive); in test [7] it was 11% (inactive); in test [8], -6.33% (inactive). Besides, the inhibition of aggregation in test [2] is 30.8% (inactive). Also, the nuclei count was 88.2% in test [2] and 139% in test [3]. The values for the fluorescence slope in test [4] and in test [6] were -0.26 (inactive) and 0.00648 (inactive), respectively. Also, in test [5], the NADPH fluorescence slope was -1.4e-05 (inactive).

Turning to `CCOC(=O)c1sc2nc(C)cc(C)c2c1N`, the cell count in test [1] amounted to 443. The inhibition in test [1] was 8.7% (inactive); in test [3], -26% (inactive); in test [7], -33.2% (inactive); in test [8], -45.5% (inactive). Besides, the inhibition of aggregation in test [2] was -13.6% (inactive). Further, the nuclei count in test [2] is 111%; in test [3], 127%. Besides, the figures for the fluorescence slope in test [4] and in test [6] were -0.105 (inactive) and 0.00463 (inactive), respectively. Besides, in test [5], the NADPH fluorescence slope was -1.9e-05 (inactive).

With `N#CCCCN1C(=O)C(O)(CC(=O)c2ccc3c(c2)OCCO3)c2ccccc21` (centres undefined), the cell count in test [1] is 698. For the same compound, the inhibition is -8.8% (inactive) in test [1], -15.5% (inactive) in test [3], 7.56% (inactive) in test [7] and 11.6% (inactive) in test [8]. Besides, the inhibition of aggregation in test [2] was -16.7% (inactive). Also, the results for the nuclei count in test [2] and in test [3] were 100% and 112%, respectively. Further, the values for the fluorescence slope in test [4] and in test [6] were -0.567 (inactive) and 0.0053 (inactive), respectively. Also, in test [5], the NADPH fluorescence slope was 1.9e-06 (inactive).

Turning to `COc1ccc(OC)c(NC(=O)c2cn(C)c(=O)c3cc(OC)c(OC)cc23)c1`, the cell count in test [1] turned out to be 782. Also, the inhibition in test [1] was -20.3% (inactive); in test [3], 10.9% (inactive); in test [7], -16.7% (inactive); in test [8] it was -26.6% (inactive). Moreover, in test [2], the inhibition of aggregation is 1.3% (inactive). Also, the values for the nuclei count in test [2] and in test [3] were 97.7% and 119%, respectively. In addition, the values for the fluorescence slope in test [4] and in test [6] were -0.307 (inactive) and 0.00686 (inactive), respectively. Besides, the NADPH fluorescence slope in test [5] is -1.5e-05 (inactive).

Regarding `O=C(CNC(=O)c1cccs1)NCCN1CCN(c2ccccc2F)CC1`, the cell count in test [1] came out at 585. For the same compound, the inhibition in test [1] was -8.2% (inactive); in test [3], -19.1% (inactive); in test [7] it was 19.5% (inactive); in test [8], 17.5% (inactive). In test [2], the inhibition of aggregation is -28.3% (inactive). Besides, the nuclei count stood at 99.6% in test [2] and 106% in test [3]. Besides, the values for the fluorescence slope in test [4] and in test [6] were -0.451 (inactive) and 0.00484 (inactive), respectively. Also, in test [5], the NADPH fluorescence slope is -3.9e-05 (inactive).

Regarding `O=C(CNS(=O)(=O)c1ccc(Br)s1)N1CCCC1`, in test [1], the cell count was found to be 367. Further, the inhibition in test [1] was 3.7% (inactive); in test [3], -164% (inactive); in test [7], 21.1% (inactive); in test [8], 25.7% (inactive). Besides, in test [2], the inhibition of aggregation is -1% (inactive). Further, the nuclei count in test [2] stood at 93.3%; in test [3] it was 101%. Further, the fluorescence slope was -0.636 (inactive) in test [4] and 0.00369 (inactive) in test [6]. Besides, the NADPH fluorescence slope in test [5] was -9.6e-06 (inactive).

Regarding `Cc1cccc(N(C)C(=O)c2coc(=O)c3ccccc23)c1`, the cell count in test [1] is 199. Also, the inhibition in test [1] is -0.8% (inactive); in test [3], -1.9% (inactive); in test [7] it was 14.1% (inactive); in test [8], 26.6% (inactive). For the same compound, the inhibition of aggregation in test [2] was -9.3% (inactive). For the same compound, the results for the nuclei count in test [2] and in test [3] were 105% and 104%, respectively. The fluorescence slope in test [4] was -0.563 (inactive); in test [6], 0.00467 (inactive). For the same compound, the NADPH fluorescence slope in test [5] is 1.4e-05 (inactive).

`Cc1ccc(C)c(C(=O)NC2CC(C)(C)NC(C)(C)C2)c1`: the cell count in test [1] amounted to 690. Besides, the inhibition was 0.8% (inactive) in test [1], -8.2% (inactive) in test [3], -2.48% (inactive) in test [7] and 9.21% (inactive) in test [8]. Besides, the inhibition of aggregation in test [2] was 14% (inactive). The nuclei count in test [2] was determined as 94%; in test [3] it was 96%. The fluorescence slope in test [4] was -0.578 (inactive); in test [6], 0.00855 (inactive). In addition, in test [5], the NADPH fluorescence slope was -5.3e-05 (inactive).

On to `Cc1cc2c(s1)c1cnn(CC(=O)NCCc3ccccc3)c(=O)c1n2C`, for which the cell count in test [1] was 279. Further, the inhibition in test [1] was 17.5% (inactive); in test [3], -76.9% (inactive); in test [7] it was 15.1% (inactive); in test [8], -1.81% (inactive). For the same compound, the inhibition of aggregation in test [2] is -21.4% (inactive). In addition, the nuclei count in test [2] turned out to be 104%; in test [3], 102%. Further, the fluorescence slope is -0.236 (inactive) in test [4] and 0.00662 (inactive) in test [6]. Further, the NADPH fluorescence slope in test [5] was -7.6e-06 (inactive).

Consider `COc1ccc(Cn2nnnc2C(c2ccncc2)N2CCOCC2)cc1` (centres undefined), for which the cell count in test [1] worked out at 543. The inhibition is 0.5% (inactive) in test [1], -90.6% (inactive) in test [3], 7.51% (inactive) in test [7] and 9.52% (inactive) in test [8]. Moreover, the inhibition of aggregation in test [2] was -5.2% (inactive). The values for the nuclei count in test [2] and in test [3] were 90.8% and 119%, respectively. The results for the fluorescence slope in test [4] and in test [6] were -0.608 (inactive) and 0.00759 (inactive), respectively. Besides, in test [5], the NADPH fluorescence slope was -1.7e-05 (inactive).

Turning to `Cc1cc(NC(=O)COC(=O)c2cccc(S(=O)(=O)N3CCOCC3)c2)no1`, in test [1], the cell count amounted to 457. The inhibition in test [1] is -26.1% (inactive); in test [3], 67.8% (active); in test [7], 12.1% (inactive); in test [8], 24.4% (inactive). The inhibition of aggregation in test [2] was 10.5% (inactive). The figures for the nuclei count in test [2] and in test [3] were 106% and 64.5%, respectively. The values for the fluorescence slope in test [4] and in test [6] were -0.471 (inactive) and 0.00706 (inactive), respectively. In addition, the NADPH fluorescence slope in test [5] was 1.8e-05 (inactive).

Take `CN1CCN(C(=O)c2ccccc2N(Cc2ccccc2)S(C)(=O)=O)CC1`: in test [1], the cell count came out at 359. In addition, the inhibition is 4% (inactive) in test [1], -6% (inactive) in test [3], -0.336% (inactive) in test [7] and 4.8% (inactive) in test [8]. Also, the inhibition of aggregation in test [2] was 2.7% (inactive). For the same compound, the nuclei count in test [2] came out at 111%; in test [3] it was 110%. For the same compound, the fluorescence slope in test [4] is -0.596 (inactive); in test [6], 0.00748 (inactive). Moreover, in test [5], the NADPH fluorescence slope is -6.8e-05 (inactive).
